Results as given in ChEMBL document CHEMBL2311437, “Synthesis, molecular docking and evaluation of thiazolyl-pyrazoline derivatives containing benzodioxole as potential anticancer agents” (Bioorg Med Chem, 2013).

Assays:
MCF7 [1] = test: Antiproliferative activity against human MCF7 cells after 48 hrs by MTT assay; assay type: functional, cell-based; details: MCF7, 48 h
[2] = Antiproliferative activity against mouse B16/F10 cells after 48 hrs by MTT assay; assay type: functional, cell-based; details: B16-F10, 48 h
In short: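 Cells seeded 7×10^3/well, grown 24 h, then exposed 48 h to compounds at final 0.1–100 µg/mL. MTT (5 mg/mL in PBS) added for 4 h, then 10% SDS in 0.01 N HCl, 18 h at 37 °C. Absorbance read at 570 nm. Survival given as % of untreated cells. IC50 taken from replicates of 6 wells over at least three independent experiments.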

[3] = biological target: Receptor tyrosine-protein kinase erbB-2 (Homo sapiens, UniProt P04626); test: Inhibition of human HER2 cytoplasmic domain (amino acids 676 to 1245) expressed in Sf9 cells by DELFIA time resolved fluorometry
In short: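 His6-tagged HER-2 was expressed in Sf-9 cells (3-day infection) and Ni-NTA purified at 4 °C. Assay measures autophosphorylation. Compound in 25 mM HEPES pH 7.4 (DMSO <0.1%) preincubated 10 min at RT with 12.5 ng enzyme. Then buffer (MnCl2, Na3VO4, DTT) and 0.1 mM ATP-50 mM MgCl2 (stock mix) added for 1 h. Readout: europium anti-phosphotyrosine, 1 h, ex 340/em 615 nm. IC50 from eight-concentration inhibition curves.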

MCF7 [4] = test: Induction of apoptosis in human MCF7 cells assessed as increase in cleaved caspase 3 levels after 24 hrs by Western blotting method; assay type: functional, cell-based
In short: (§1)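 Cells treated 24 h, harvested and lysed in Tris pH 7.5/NaCl/NP-40 buffer with phosphatase and protease inhibitors. Protein quantified by BCA. Separation by 10% SDS–PAGE, transfer to PVDF, blocking in 5% milk 2 h at RT. Probed overnight at 4 °C with anti-HER-2 or anti-cleaved caspase 3, then HRP secondary antibody.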

[5] = biological target: Receptor tyrosine-protein kinase erbB-2 (Mus musculus) (UniProt P70424); test: Inhibition of HER2 in mouse B16/F10 cells assessed as down regulation of HEr2 protein levels after 24 hrs by Western blotting method; assay type: cell-based; in short: as §1
B16-F10 = test: Induction of apoptosis in mouse B16/F10 cells assessed as increase in cleaved caspase 3 levels after 24 hrs by Western blotting method; assay type: functional, cell-based; in short: as §1

Receptor tyrosine-protein kinase erbB-2, sequence (P04626 whole entry, the tested form may be a part): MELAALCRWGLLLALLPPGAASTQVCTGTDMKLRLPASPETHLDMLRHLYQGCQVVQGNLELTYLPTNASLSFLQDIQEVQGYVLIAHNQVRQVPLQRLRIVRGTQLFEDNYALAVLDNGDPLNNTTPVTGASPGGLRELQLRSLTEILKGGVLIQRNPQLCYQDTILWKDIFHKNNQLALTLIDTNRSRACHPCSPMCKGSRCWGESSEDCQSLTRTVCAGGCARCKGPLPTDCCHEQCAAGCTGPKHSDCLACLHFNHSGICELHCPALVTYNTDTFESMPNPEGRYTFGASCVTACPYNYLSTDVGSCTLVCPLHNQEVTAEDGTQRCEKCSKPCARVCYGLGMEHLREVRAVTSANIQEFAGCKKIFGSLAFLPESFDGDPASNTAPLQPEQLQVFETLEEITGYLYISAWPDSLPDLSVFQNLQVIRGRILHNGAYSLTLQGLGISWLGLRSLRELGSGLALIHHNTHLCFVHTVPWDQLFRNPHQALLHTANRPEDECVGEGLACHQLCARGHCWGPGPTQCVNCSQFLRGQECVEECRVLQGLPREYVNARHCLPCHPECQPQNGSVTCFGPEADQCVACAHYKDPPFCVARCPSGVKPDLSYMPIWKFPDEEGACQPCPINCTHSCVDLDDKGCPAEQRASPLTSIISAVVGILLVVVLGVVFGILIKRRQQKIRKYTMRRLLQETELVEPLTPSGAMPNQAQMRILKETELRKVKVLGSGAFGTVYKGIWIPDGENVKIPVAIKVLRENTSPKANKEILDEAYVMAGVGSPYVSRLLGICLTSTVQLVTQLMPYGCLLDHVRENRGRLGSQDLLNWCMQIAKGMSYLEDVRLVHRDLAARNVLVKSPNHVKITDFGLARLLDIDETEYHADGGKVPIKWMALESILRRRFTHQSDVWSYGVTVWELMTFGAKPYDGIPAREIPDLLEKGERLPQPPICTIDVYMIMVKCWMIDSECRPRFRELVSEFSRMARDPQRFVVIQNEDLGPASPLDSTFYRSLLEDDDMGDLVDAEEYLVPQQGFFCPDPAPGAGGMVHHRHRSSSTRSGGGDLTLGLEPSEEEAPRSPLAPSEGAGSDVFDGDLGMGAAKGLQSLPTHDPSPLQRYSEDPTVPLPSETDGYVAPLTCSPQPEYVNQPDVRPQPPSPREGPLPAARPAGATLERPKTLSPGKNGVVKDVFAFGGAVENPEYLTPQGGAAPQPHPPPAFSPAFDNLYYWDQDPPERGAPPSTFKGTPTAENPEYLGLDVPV
Receptor tyrosine-protein kinase erbB-2 (Mus musculus), sequence (P70424 whole entry): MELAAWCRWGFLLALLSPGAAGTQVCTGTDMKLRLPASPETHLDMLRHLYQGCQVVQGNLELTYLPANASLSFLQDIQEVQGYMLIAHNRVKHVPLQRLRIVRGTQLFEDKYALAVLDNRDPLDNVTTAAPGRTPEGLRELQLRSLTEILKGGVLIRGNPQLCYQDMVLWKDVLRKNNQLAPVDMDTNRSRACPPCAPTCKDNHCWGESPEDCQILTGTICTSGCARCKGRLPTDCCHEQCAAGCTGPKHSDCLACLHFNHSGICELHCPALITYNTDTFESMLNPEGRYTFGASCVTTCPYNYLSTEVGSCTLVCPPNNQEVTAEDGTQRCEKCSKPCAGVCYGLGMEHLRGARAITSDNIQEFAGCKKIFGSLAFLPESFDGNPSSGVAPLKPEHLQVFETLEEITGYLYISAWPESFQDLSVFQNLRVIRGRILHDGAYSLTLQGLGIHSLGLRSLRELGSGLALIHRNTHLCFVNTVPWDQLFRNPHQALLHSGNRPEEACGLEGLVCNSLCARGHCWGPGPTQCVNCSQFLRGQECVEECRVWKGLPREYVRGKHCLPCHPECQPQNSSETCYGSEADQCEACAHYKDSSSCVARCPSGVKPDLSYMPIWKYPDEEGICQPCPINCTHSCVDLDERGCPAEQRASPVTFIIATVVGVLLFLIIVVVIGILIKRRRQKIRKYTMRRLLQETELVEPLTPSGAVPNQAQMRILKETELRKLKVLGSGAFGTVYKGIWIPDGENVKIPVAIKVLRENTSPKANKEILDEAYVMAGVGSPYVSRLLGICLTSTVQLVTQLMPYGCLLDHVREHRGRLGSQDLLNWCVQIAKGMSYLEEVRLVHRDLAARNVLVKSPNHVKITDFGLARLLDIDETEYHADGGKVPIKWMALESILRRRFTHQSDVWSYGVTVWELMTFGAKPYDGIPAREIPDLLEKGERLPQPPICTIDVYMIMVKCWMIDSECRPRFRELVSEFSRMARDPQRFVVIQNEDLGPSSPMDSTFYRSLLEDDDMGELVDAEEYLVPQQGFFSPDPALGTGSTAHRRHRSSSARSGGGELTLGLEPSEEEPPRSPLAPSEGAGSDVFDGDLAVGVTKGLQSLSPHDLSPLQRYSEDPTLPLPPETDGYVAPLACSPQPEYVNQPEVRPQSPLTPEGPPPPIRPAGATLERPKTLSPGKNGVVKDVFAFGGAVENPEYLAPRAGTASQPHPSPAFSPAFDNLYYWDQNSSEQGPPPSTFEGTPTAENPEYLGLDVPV

Compound	IC50 (MCF7 [1]) [nM]	IC50 [2] [nM]	IC50 [3] [nM]	Activity (MCF7 [4])	inhibition [5]	Activity (B16-F10)
COc1ccc(-c2csc(N3N=C(c4ccc(Br)cc4)CC3c3ccc4c(c3)OCO4)n2)cc1 (stereo not given)	270	320	850			
COc1ccc(-c2csc(N3N=C(c4ccc(C)cc4)CC3c3ccc4c(c3)OCCO4)n2)cc1 (stereo not given)	2680	2870				
Cc1ccc(C2=NN(c3nc(-c4ccc(Br)cc4)cs3)C(c3ccc4c(c3)OCCO4)C2)cc1 (stereo not given)	1590	1680				
Brc1ccc(C2=NN(c3nc(-c4ccc(Br)cc4)cs3)C(c3ccc4c(c3)OCO4)C2)cc1 (stereo not given)	90	120	180	Dose-dependent effect	Dose-dependent effect	Dose-dependent effect
Clc1ccc(C2=NN(c3nc(-c4ccc(Br)cc4)cs3)C(c3ccc4c(c3)OCO4)C2)cc1 (stereo not given)	1720	1510	2380			
COc1ccc(C2=NN(c3nc(-c4ccc(Br)cc4)cs3)C(c3ccc4c(c3)OCO4)C2)cc1 (stereo not given)	2470	2540				
Fc1ccc(C2=NN(c3nc(-c4ccc(Br)cc4)cs3)C(c3ccc4c(c3)OCCO4)C2)cc1 (stereo not given)	4200	4110				
COc1ccc(C2=NN(c3nc(-c4ccc(OC)cc4)cs3)C(c3ccc4c(c3)OCCO4)C2)cc1 (stereo not given)	2730	3010				
C#Cc1cccc(Nc2ncnc3cc(OCCOC)c(OCCOC)cc23)c1 [ERLOTINIB]		50				
COc1ccc(C2=NN(c3nc(-c4ccc(Br)cc4)cs3)C(c3ccc4c(c3)OCCO4)C2)cc1 (stereo not given)	2540	2520				
Fc1ccc(C2=NN(c3nc(-c4ccc(Br)cc4)cs3)C(c3ccc4c(c3)OCO4)C2)cc1 (stereo not given)	3430	3810				
Cc1ccc(C2=NN(c3nc(-c4ccc(Br)cc4)cs3)C(c3ccc4c(c3)OCO4)C2)cc1 (stereo not given)	1410	1390	2230			
COc1ccc(-c2csc(N3N=C(c4ccc(F)cc4)CC3c3ccc4c(c3)OCO4)n2)cc1 (stereo not given)	3650	3980				
COc1ccc(-c2csc(N3N=C(c4ccc(C)cc4)CC3c3ccc4c(c3)OCO4)n2)cc1 (stereo not given)	1430	1520				
COc1ccc(-c2csc(N3N=C(c4ccc(Br)cc4)CC3c3ccc4c(c3)OCCO4)n2)cc1 (stereo not given)	870	1120	1320			
Clc1ccc(C2=NN(c3nc(-c4ccc(Br)cc4)cs3)C(c3ccc4c(c3)OCCO4)C2)cc1 (stereo not given)	2230	2150				
COc1ccc(C2=NN(c3nc(-c4ccc(OC)cc4)cs3)C(c3ccc4c(c3)OCO4)C2)cc1 (stereo not given)	2730	2670				
COc1ccc(-c2csc(N3N=C(c4ccc(F)cc4)CC3c3ccc4c(c3)OCCO4)n2)cc1 (stereo not given)	4530	4430				
COc1ccc(-c2csc(N3N=C(c4ccc(Cl)cc4)CC3c3ccc4c(c3)OCO4)n2)cc1 (stereo not given)	2410	2320				
Brc1ccc(C2=NN(c3nc(-c4ccc(Br)cc4)cs3)C(c3ccc4c(c3)OCCO4)C2)cc1 (stereo not given)	320	430	460			
COc1ccc(-c2csc(N3N=C(c4ccc(Cl)cc4)CC3c3ccc4c(c3)OCCO4)n2)cc1 (stereo not given)	3030	3120				
